Screens: PubChem BioAssay, NMMLSC
MEKK3 PB1 HTS – raises or lowers MEK5 binding to the human MEKK3 PB1 domain; Q99759; bead-based flow cytometry, Alexa488-MEK5 binding to MEKK3; actives lie on both sides; 0 = blocked by unlabeled MEK5, 100 = vehicle; binding response (% of control), % at 10 µM; actives 1.4% (n = 290,000);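 active = binding response more than 3 SD above or below the average of its plate-row segment, actives on both sides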;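 note: Alexa488 bead fluorescence after subtracting the streptavidin-only scavenger bead signal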
Target sequence (Q99759 whole entry, looked up, the tested form may be a part): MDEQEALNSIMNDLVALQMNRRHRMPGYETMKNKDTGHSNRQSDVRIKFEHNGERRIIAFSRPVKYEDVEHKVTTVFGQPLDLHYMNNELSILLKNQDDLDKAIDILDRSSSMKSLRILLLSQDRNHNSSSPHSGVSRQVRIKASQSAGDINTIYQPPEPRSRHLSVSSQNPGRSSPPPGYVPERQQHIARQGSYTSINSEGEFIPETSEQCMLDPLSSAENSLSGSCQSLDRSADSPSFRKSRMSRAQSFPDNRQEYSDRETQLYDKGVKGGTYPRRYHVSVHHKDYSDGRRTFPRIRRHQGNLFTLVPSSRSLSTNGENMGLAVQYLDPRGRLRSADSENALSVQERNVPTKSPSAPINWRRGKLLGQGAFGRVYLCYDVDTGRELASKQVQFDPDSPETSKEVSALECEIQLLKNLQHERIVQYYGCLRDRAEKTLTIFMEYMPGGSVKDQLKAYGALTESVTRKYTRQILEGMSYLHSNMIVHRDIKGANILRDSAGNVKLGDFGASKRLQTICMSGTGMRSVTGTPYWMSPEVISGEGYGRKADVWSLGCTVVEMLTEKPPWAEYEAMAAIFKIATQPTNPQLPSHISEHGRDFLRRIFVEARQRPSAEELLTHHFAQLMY
MEKK2 WT-MEK5 – raises or lowers MEK5 binding to wildtype human MEKK2 PB1 domain | bead flow cytometry, Alexa488-MEK5 binding to MEKK2 WT; actives lie on both sides | binding response (% of control), % at 10 µM | actives 1.1% (n = 290,000); in the data active = binding response below about 67% or above about 130%
Arrestin-AP2 inh – human beta-arrestin and AP2 interaction inhibition; FITC-arrestin peptide / GST-AP2 beads, flow cytometry; AP2 beta2 appendage carries R879A mutation; actives 0.31% (n = 340,000); inhibition, % at 10 µM;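 active = inhibition above a set limit, near 3 SD of compounds lacking own fluorescence, cut at about 54% in these data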
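System: GST-AP2 R879A glutathione beads; medium: PBS, Tween 20 0.05%, BSA 0.1%; reagent: fluorescein-tagged arrestin peptide at 50 nM final; schedule: pre-incubation 12 min, peptide binding 1 h, room temperature; detection: flow cytometry, FL1 (488/535 nm); read-out: inhibition as reduced fluorescein signal on beads, percent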
MEKK2mut PB1 HTS – signal of MEK5 binding to mutant human MEKK2 PB1 domain; bead flow cytometry, Alexa488-MEK5 binding to MEKK2 mutant; percent response, % at 10 µM; actives 0.35% (n = 290,000); AID 1530; in the data active = percent response above about 24%, passing the limit was not always enough
MEKK2wt confirm – raises or lowers MEK5 binding to wildtype human MEKK2, retest; binding response (% of control), % at 10 µM; bead flow cytometry, Alexa488-MEK5 binding to MEKK2 WT; actives lie on both sides; AID 1892; shares compounds with MEKK3 PB1 HTS; actives 2.4% (n = 5,900); in the data active = binding response below about 16% or above about 210%; inactive = in between
MEKK2mut-MEK5 – signal of MEK5 binding to mutant human MEKK2, retest; shares compounds with MEKK3 PB1 HTS; bead flow cytometry, Alexa488-MEK5 binding to MEKK2 mutant; percent response, % at 10 µM; actives 2% (n = 5,900); AID 1893; in the data active = percent response mostly above about 71%, no sharp cut-off; inactive = mostly below about 38%;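 note: higher means compound restores mutant binding toward wildtype level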
MEKK3-MEK5 inh – confirmation of inhibitors of MEK5 binding to human MEKK3 | actives 1.8% (n = 5,900) | bead flow cytometry, Alexa488-MEK5 binding to MEKK3; active compounds read low | binding response (% of control), % at 10 µM | AID 1894 | shares compounds with MEKK3 PB1 HTS;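 active = binding response below 72% of control, or above a set upper limit, though filed actives all read lower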;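 note: lower values mean stronger disruption of MEK5 binding to MEKK3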
Of the large screens only hits and unclear results are named; the others gave an inactive call (follow-up assays come after a bar, where shown); ! = not active in a repeat; [ ] = another dose, or the depositor's remark. A selection: hits, their analogues and other compounds. The true share with any hit is near 2.3%.

CC(NC(=O)CCn1ccc2cc(S(=O)(=O)N3CCCC3)ccc21)c1ccccc1 (configuration not stated)	none
O=C(Cn1nnc(-c2cccs2)n1)NNC(=O)c1ccccc1Cl	MEKK3 PB1 HTS 128 | MEKK2wt confirm inactive | MEKK2mut-MEK5 inactive | MEKK3-MEK5 inh inactive
COc1ccc(OC)c(/C=N/NC(=O)CCc2c(C)n[nH]c2C)c1	none
Cc1[nH]c2c(ccc3cccnc32)c1C	none
Fc1ccc(CNC(=S)Nc2cccc(C(F)(F)F)c2)cc1	none
CN(C)c1cccc(C(=O)OCCNC(=O)c2cccc(S(=O)(=O)N3CCOCC3)c2)c1	MEKK3 PB1 HTS 46.0[inhibitor] | MEKK2wt confirm inactive | MEKK2mut-MEK5 inactive | MEKK3-MEK5 inh inactive
O=C(C[n+]1ccc(Cc2ccccc2)cc1)Nc1ccccc1	MEKK2mut PB1 HTS 64 | MEKK2wt confirm inactive | MEKK2mut-MEK5 inactive | MEKK3-MEK5 inh inactive
O=C(CCN1C(=O)/C(=C/c2ccc(F)cc2)SC1=S)NNC(=O)c1cccnc1	none
Cc1c(C(=O)N(Cc2ccccc2)Cc2cccs2)cnn1-c1ccc(Cl)cc1	MEKK3 PB1 HTS 132 | MEKK2wt confirm inactive | MEKK2mut-MEK5 inactive | MEKK3-MEK5 inh inactive
COc1cccc(NC(=O)N2CCCC2C(=O)NCc2ccccc2)c1 (configuration not stated)	MEKK3 PB1 HTS 63.0[inhibitor], MEKK2 WT-MEK5 55.0[inhibitor] | MEKK2wt confirm inactive | MEKK2mut-MEK5 inactive | MEKK3-MEK5 inh inactive
COc1ccc(N2C(=O)C3NN=C(C(=O)OCc4ccccc4)C3C2=O)cc1 (configuration not stated)	none
COc1cc(OC)cc(OCC(O)Cn2ccnc2C)c1 (configuration not stated)	MEKK3 PB1 HTS 2.0[inhibitor], MEKK2 WT-MEK5 2.0[inhibitor] | MEKK2wt confirm inactive | MEKK2mut-MEK5 inactive | MEKK3-MEK5 inh inactive
CCN1CCN(Cc2ccc(C(=O)Nc3ccc(C)c(NCc4cnc(NC(=O)OC)cn4)c3)cc2C(F)(F)F)CC1	none
O=C(O)C1Cc2[nH]cnc2C(c2ccccc2O)N1 (configuration not stated)	MEKK3 PB1 HTS 60[inhibitor] | MEKK2wt confirm inactive | MEKK2mut-MEK5 inactive | MEKK3-MEK5 inh inactive
Cc1cccc(C)c1NC(=S)N(C)CCc1ccccn1	MEKK3 PB1 HTS 129 | MEKK2wt confirm inactive | MEKK2mut-MEK5 inactive | MEKK3-MEK5 inh inactive
CC(=O)Nc1ccc(S(=O)(=O)N2CCN(Cc3csc(C)n3)CC2)cc1	none
Cc1coc2c1C(=O)C(=O)c1c-2ccc2c(C)cccc12	MEKK2 WT-MEK5 138 | MEKK2wt confirm inactive | MEKK2mut-MEK5 inactive | MEKK3-MEK5 inh inactive
O=C(NCCCN1CCCC1=O)Nc1ccc([N+](=O)[O-])cc1	none
N#CCCSCc1ccc2oc(C(=O)O)cc2c1	MEKK3 PB1 HTS 2.0[inhibitor], MEKK2 WT-MEK5 0.0[inhibitor] | MEKK2wt confirm inactive | MEKK2mut-MEK5 inactive | MEKK3-MEK5 inh inactive
COc1ccc(-c2csc(Nc3ccc(C)cn3)n2)cc1OC	MEKK3 PB1 HTS 143.0 | MEKK2wt confirm inactive | MEKK2mut-MEK5 inactive | MEKK3-MEK5 inh inactive
COc1cc(C(=O)NCc2ccc(-c3nc4ccccc4s3)cc2)cc(OC)c1OC	MEKK3 PB1 HTS 136.0 | MEKK2wt confirm inactive | MEKK2mut-MEK5 inactive | MEKK3-MEK5 inh inactive
CC(C)N(C(=O)[C@H]1CC(CC(=O)NCc2cccc(C(F)(F)F)c2)C(=O)N2CCc3c([nH]c4ccccc34)[C@]12C)C(C)C (some centres not stated)	none (no result: MEKK3 PB1 HTS, MEKK2 WT-MEK5, MEKK2mut PB1 HTS)
CCOC(=O)C(=CNc1ccc(NC2=NCC(C)S2)cc1)C(=O)OCC (configuration not stated)	MEKK3 PB1 HTS 138 | MEKK2wt confirm inactive | MEKK2mut-MEK5 inactive | MEKK3-MEK5 inh inactive
Cc1nnc(SCC(=O)NC(C)(C)C)n1CCc1ccccc1	none
COc1ccc(-n2cc(-c3ccccc3)[nH]c2=S)cc1	MEKK3 PB1 HTS 130 | MEKK2wt confirm inactive | MEKK2mut-MEK5 inactive | MEKK3-MEK5 inh inactive
CCc1nc(N2CCN(C(=O)c3ccco3)CC2)c2oc3ccccc3c2n1	none
Cc1oc2c(CN3CCOCC3)c(O)ccc2c(=O)c1-c1ccc(Cl)cc1	MEKK3 PB1 HTS 38[inhibitor], MEKK2 WT-MEK5 44[inhibitor] | MEKK2wt confirm inactive | MEKK2mut-MEK5 inactive | MEKK3-MEK5 inh inactive
